The source of these data is ChEMBL document CHEMBL4020774, “Anti-influenza activity of monoterpene-containing substituted coumarins” (Bioorg Med Chem Lett, 2017).

The nature of data set [1]: Antiviral activity against Influenza A virus (A/California/07/09(H1N1)) pdm09 infected in MDCK cells pretreated for 1 hr followed by viral infection incubated for 24 hrs measured after 48 hrs by hemagglutination test. It is filed as functional, cell-based, Influenza A virus (A/California/07/2009(H1N1)). The procedure, abridged:
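MDCK cells preincubated with compound for 1 h at 36°C, each concentration in triplicate, then infected (moi 0.01) for 24 h at 36°C, 5% CO2. Supernatant virus titer was read by hemagglutination after 48 h culture in MDCK cells at 36°C.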

Data set [2] is described as follows: Selectivity index, ratio of CC50 for MDCK cells to IC50 for Influenza A virus (A/California/07/09(H1N1)) pdm09 infected in MDCK cells. Particulars: dog; read-out: Ratio CC50/IC50. The class given is toxicity, cell-based.
The nature of data set [3]: Cytotoxicity against MDCK cells after 48 hrs by MTT assay. It is filed as cell-based, Canis lupus familiaris. The note with it: dog. The procedure, abridged: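 Uninfected MDCK cells were exposed to three-fold compound dilutions in MEM for 48 h at 36°C, 5% CO2, then washed with PBS. MTT ([…] in PBS) was added for 1 h, and formazan was dissolved in DMSO.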
On the technique in general: Formazan colour is commonly taken as a measure of viable cells.

The subject of data set [4] is Influenza A virus. As to the kind of experiment: Antiviral activity against Influenza A virus (A/Puerto Rico/8/34(H1N1)) infected in MDCK cells at 500 uM at 1 to 2 hrs post infection by MTT assay. The class given is functional, cell-based. The note with it: A/Puerto Rico/8/1934(H1N1). The procedure, abridged:
(§1)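 Time-of-addition assay in MDCK cells. Virus was adsorbed at m.o.i. 10 for 1 h at 4°C, unbound virions were washed off with MEM, and cells were incubated for 8 h at 36°C, 5% CO2 (start = 0 h). Compound at 500 µM final in MEM was present during set windows between −2 and 8 hpi, then washed out. Titer after 8 h was read as TCID50 by MTT assay.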

In data set [5] the test system is Influenza A virus. In words: Antiviral activity against Influenza A virus (A/Puerto Rico/8/34(H1N1)) infected in MDCK cells at 500 uM after 4 to 8 hrs post infection by MTT assay. The class given is functional, cell-based. Particulars: A/Puerto Rico/8/1934(H1N1). Put shortly:
as §1

Molecules are shown by their SMILES. The source made the active and inactive calls. The rule behind the calls is not given here.

Broadly, the IC50 is the concentration needed to halve the response being measured. By CC50 is commonly meant the concentration giving 50% cytotoxicity. A high value points to better tolerance by the cells. Regarding `CC1(C)[C@@H]2CC=C(COc3ccc4c5c(c(=O)oc4c3)CCCC5)[C@H]1C2`, in data set [1], the 50% inhibitory concentration (IC50) came to 149 µM. For the same molecule, the selectivity ratio in data set [2] came out at 3. For the same molecule, half-maximal cytotoxicity in data set [3] (CC50 at 48 h) was put at 415 µM.

On to `CC(C)=CCC/C(C)=C/COc1ccc2c3c(c(=O)oc2c1)CCCC3`, for which, in data set [1], the half-maximal inhibitory concentration (IC50) is above 85 µM. For the same molecule, the selectivity ratio in data set [2] was 1. In addition, in data set [3], the CC50 at 48 h is 100 µM.

In the case of `COc1cccc(COc2ccc3c(C)cc(=O)oc3c2)c1`, the IC50 in data set [1] stood at 1010 µM. Moreover, the selectivity ratio in data set [2] was above 1. The molecule also yielded a half-maximal cytotoxic concentration (CC50) at 48 h in data set [3] above 1120 µM.

With `CC1(C)[C@@H]2CC=C(COc3ccc4c5c(c(=O)oc4c3)CCC5)[C@H]1C2`, the IC50 in data set [1] was 33 µM. Moreover, the selectivity ratio in data set [2] was 4. The same molecule returned a CC50 at 48 h in data set [3] of 133 µM.

As for `COc1cccc(COc2ccc3c4c(c(=O)oc3c2)CCCC4)c1`, the concentration for half-maximal inhibition (IC50) in data set [1] is above 982 µM. The CC50 at 48 h in data set [3] is above 982 µM.

For `CC(C)=CCC/C(C)=C/COc1ccc2ccc(=O)oc2c1`, the half-maximal inhibitory concentration (IC50) in data set [1] worked out at 7 µM. Further, the selectivity ratio in data set [2] worked out at 1. In data set [3], this molecule came in with a CC50 at 48 h of 7 µM.

On to `CC(C)=CCC/C(C)=C/COc1ccc2c(C)cc(=O)oc2c1`, for which the IC50 in data set [1] is above 10 µM. Besides, the selectivity ratio in data set [2] was below 3. Further, in data set [3], the CC50 at 48 h is 28 µM.

As for `Cc1cc(=O)oc2cc(OCC3=CC[C@@H]4C[C@H]3C4(C)C)ccc12`, the 50% inhibitory concentration (IC50) in data set [1] stood at 10 µM. Further, in data set [2], the selectivity ratio turned out to be 13. In data set [3], this molecule came in with a 50% cytotoxic concentration (CC50) at 48 h of 130 µM.

For `CC1(C)[C@H]2CC=C(COc3ccc4c5c(c(=O)oc4c3)CCCC5)[C@@H]1C2`, the 50% inhibitory concentration (IC50) in data set [1] came to 64 µM. The selectivity ratio in data set [2] stood at 13. The same molecule registered a CC50 at 48 h in data set [3] of 857 µM.

With `CC1(C)[C@H]2CC=C(CCOc3ccc4c5c(c(=O)oc4c3)CCC5)[C@@H]1C2`, in data set [1], the IC50 turned out to be 21 µM. The selectivity ratio in data set [2] was determined as 41. Moreover, the half-maximal cytotoxic concentration (CC50) at 48 h in data set [3] is above 857 µM.

As to `Cc1cc(=O)oc2cc(OCC3=CC[C@H]4C[C@@H]3C4(C)C)ccc12`, in data set [1], the half-inhibitory concentration (IC50) is 4 µM. Further, the selectivity ratio in data set [2] was determined as 9. Besides, the cytotoxic concentration (CC50) at 48 h in data set [3] worked out at 30 µM.

For the molecule `COc1cccc(COc2ccc3ccc(=O)oc3c2)c1`, the IC50 in data set [1] is above 1170 µM. In addition, the half-maximal cytotoxic concentration (CC50) at 48 h in data set [3] was above 1170 µM.

Turning to `CC(N)C12CC3CC(CC(C3)C1)C2` (stereo unspecified) [RIMANTADINE], in data set [1], the IC50 was 41 µM. The selectivity ratio in data set [2] came out at 9. The molecule also showed a CC50 at 48 h in data set [3] of 363 µM.

For the molecule `CC1(C)[C@H]2CC=C(COc3ccc4c5c(c(=O)oc4c3)CCC5)[C@@H]1C2`, the IC50 in data set [1] was determined as 36 µM. Moreover, in data set [2], the selectivity ratio was found to be 28. In addition, the result in the data set with Influenza A virus [4] was Active. Also, the result with Influenza A virus [5] was inactive. The cytotoxic concentration (CC50) at 48 h in data set [3] is 982 µM.

With `CC1(C)[C@H]2CC=C(CCOc3ccc4ccc(=O)oc4c3)[C@@H]1C2`, in data set [1], the IC50 was 0.5 µM. Further, the selectivity ratio in data set [2] is 20. Moreover, in data set [3], the midpoint of cytotoxicity, the CC50 at 48 h, lay at 10 µM.

Regarding `CC1(C)[C@H]2CC=C(CCOc3ccc4c5c(c(=O)oc4c3)CCCC5)[C@@H]1C2`, the half-inhibitory concentration (IC50) in data set [1] was determined as 3 µM. Also, the selectivity ratio in data set [2] worked out at 6. The molecule also yielded a CC50 at 48 h in data set [3] of 18 µM.

`CC1(C)[C@H]2CC=C(COc3ccc4ccc(=O)oc4c3)[C@@H]1C2`: the half-maximal inhibitory concentration (IC50) in data set [1] was above 101 µM. Besides, in data set [2], the selectivity ratio was below 3. The molecule also came in with a CC50 at 48 h in data set [3] of 310 µM.

Regarding `CC(C)=CCC/C(C)=C/COc1ccc2c3c(c(=O)oc2c1)CCC3`, the IC50 in data set [1] was above 888 µM. This molecule also came in with a cytotoxic concentration (CC50) at 48 h in data set [3] above 888 µM.

Consider `CC1(C)[C@@H]2CC=C(COc3ccc4ccc(=O)oc4c3)[C@H]1C2`, for which the half-maximal inhibitory concentration (IC50) in data set [1] is above 10 µM. Moreover, in data set [2], the selectivity ratio came to 1. Also, the CC50 at 48 h in data set [3] was 7 µM.
